Data on three compounds can be found in ChEMBL document CHEMBL1125212, “Dual-action cephalosporins: cephalosporin 3'-quinolone carbamates” (J Med Chem, 1991).

Molecules are shown by their SMILES. In brackets after ≈: the same amount, converted by molar mass.

Assay [1] relates to Citrobacter freundii. In words: The compound was tested in vitro for minimum inhibitory concentration against Citrobacter Freundii BS-16. Type of assay: functional. The method, boiled down:
(§1)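 Agar dilution on Mueller-Hinton agar using 2-fold serial dilutions, giving final 128 to 0.0156 μg/mL (extended to 0.000977 μg/mL where needed). Inoculum was overnight broth culture diluted 100-fold, about 3×10^4 CFU/spot, applied by replicator. MIC read after overnight incubation at 36 °C.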

Assay [2] deals with Pseudomonas aeruginosa. As to the kind of experiment: The compound was tested in vitro for minimum inhibitory concentration against Pseudomonas aeruginosa 18S/H. Type of assay: functional. Put shortly: as §1
In assay [3] the test system is Proteus vulgaris. In words: The compound was tested in vitro for minimum inhibitory concentration against Proteus vulgaris 1028 BC. It counts as functional. The method, boiled down:
(§2)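 Proteus MICs by agar dilution on Mueller-Hinton medium containing 3% agar. Serial 2-fold dilutions gave final 128 to 0.0156 μg/mL (further to 0.000977 μg/mL). Inoculum was overnight broth diluted 100-fold, about 3×10^4 CFU/spot. Plates read after overnight incubation at 36 °C.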

Assay [4] has as its system Escherichia coli. In words: The compound was evaluated for the inhibition of [14C]- Pen G binding to Escherichia coli UB1005 penicillin-binding protein 1a 90 kDa. Put shortly:
(§3)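 Membranes from sonicated E. coli UB1005 were solubilized. Binding to penicillin-binding proteins was measured as inhibition of [14C]penicillin G binding.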

The test system of assay [5] is Staphylococcus aureus. In words: The compound was tested in vitro for minimum inhibitory concentration against Staphylococcus aureus smith. It counts as functional. The method, boiled down: as §1
For assay [6], the system named is Escherichia coli. As to the kind of experiment: Minimum inhibitory concentration required to inhibit the activity of Escherichia coli UB1005. Type of assay: functional. The method, boiled down:
as §1

Assay [7] relates to Escherichia coli. In words: The compound was tested in vitro for minimum inhibitory concentration against Escherichia coli TEM-1. It counts as functional. Put shortly:
as §1

Assay [8] concerns Escherichia coli. In words: Inhibitory activity on replicative DNA biosynthesis in Escherichia coli H560 (permeabilised cells). It counts as functional, organism-based. Put shortly:
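E. coli H560 cells permeabilized with toluene. ATP-dependent incorporation of [3H]thymidine into trichloroacetic acid-insoluble material was measured. IC50 taken as the concentration giving 50% inhibition.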

Assay [9] concerns Pseudomonas aeruginosa. As to the kind of experiment: The compound was tested in vitro for minimum inhibitory concentration against Pseudomonas aeruginosa 8780. It counts as functional. Put shortly:
as §1

Assay [10] concerns Escherichia coli. As to the kind of experiment: The compound was evaluated for the inhibition of [14C]- Pen G binding to Escherichia coli UB1005 penicillin-binding protein 2 66 kDa. The method, boiled down: as §3
The species named for assay [11] is Mus musculus. As to the kind of experiment: Effective dose against mouse infected with Pseudomonas aeruginosa 8780 (LDs-240). Type of assay: functional. Put shortly: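 CD1 Swiss albino mice (18-20 g) infected intraperitoneally with 0.5 mL of diluted bacterial suspension. Challenge expressed as a multiple of LD50. Drug given subcutaneously at the dorsal neck base within 5 min of infection (1.0 mL), with a second treatment 3 h after infection. Dose range 250 to 0.05 mg/kg. Six mice per group. ED50 by the Reed-Muench method.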

Assay [12] relates to Serratia marcescens. As to the kind of experiment: The compound was tested in vitro for minimum inhibitory concentration against Serratia marcescens 1071. It counts as functional. The method, boiled down:
as §1

Assay [13] has as its system Klebsiella pneumoniae. In words: The compound was tested in vitro for minimum inhibitory concentration against Klebsiella pneumoniae A. Type of assay: functional. Put shortly: as §1
Assay [14] has as its system Enterococcus faecalis. In words: The compound was tested in vitro for minimum inhibitory concentration against Enterococcus faecalis ATCC 29212. Type of assay: functional. The method, boiled down:
as §1

Assay [15] is filed under the species Mus musculus. As to the kind of experiment: Effective dose against mouse infected with Staphylococcus aureus 753 (MR) (LDs-6). It counts as functional. The method, boiled down:
(§4)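 Mouse protection test in CD1 Swiss albino mice (18-20 g) given an intraperitoneal challenge (0.5 mL of diluted culture), expressed as a multiple of LD50. A single subcutaneous dose of 1.0 mL test solution was given at the dorsal neck base within 5 min of infection. Dose range 250 to 0.05 mg/kg. Six mice per group. ED50 (protective dose) by Reed-Muench.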

For assay [16], the system named is Streptococcus pyogenes. As to the kind of experiment: The compound was tested in vitro for minimum inhibitory concentration against Streptococcus pyogenes. Type of assay: functional. Put shortly:
(§5)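 Streptococci tested by agar dilution on brain heart infusion agar with 20 units/mL bovine liver catalase. Final drug range 128 to 0.0156 μg/mL by 2-fold steps, extended to 0.000977 μg/mL when required. Inoculum about 3×10^4 CFU/spot from overnight broth diluted 100-fold. MIC after overnight incubation at 36 °C.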

Assay [17] deals with Micrococcus luteus. In words: The compound was tested in vitro for minimum inhibitory concentration against Micrococcus luteus ATCC 9341. Type of assay: functional. Put shortly:
as §1

In assay [18] the test system is Escherichia coli. As to the kind of experiment: The compound was tested in vitro for minimum inhibitory concentration against Escherichia coli 257. Type of assay: functional. The method, boiled down:
as §1

Assay [19] deals with Escherichia coli. In words: The compound was evaluated for the inhibition of [14C]- Pen G binding to Escherichia coli UB1005 penicillin-binding protein 1b 90 kDa. The method, boiled down: as §3
Assay [20] is filed under the species Mus musculus. As to the kind of experiment: Effective dose against mouse infected with Streptococcus pneumoniae 6301(LDs-5623). Type of assay: functional. Put shortly:
as §4

Assay [21] deals with Staphylococcus aureus. In words: The compound was tested in vitro for minimum inhibitory concentration against Staphylococcus aureus 67-0. It counts as functional. Put shortly: as §1
Assay [22] deals with Staphylococcus aureus. As to the kind of experiment: (§6) The compound was tested in vitro for minimum inhibitory concentration against Staphylococcus aureus 753. It counts as functional. Put shortly: as §1
Assay [23] relates to Escherichia coli. In words: Minimum inhibitory concentration required to inhibit the activity of Escherichia coli ATCC 25922. It counts as functional. Put shortly:
as §1

The test system of assay [24] is Enterobacter cloacae. In words: The compound was tested in vitro for minimum inhibitory concentration against Enterobacter cloacae P99. It counts as functional.
Assay [25] relates to Proteus mirabilis. In words: The compound was tested in vitro for minimum inhibitory concentration against Proteus mirabilis 90. It counts as functional. Put shortly:
as §2

Assay [26] relates to Escherichia coli. In words: The compound was tested in vitro for minimum inhibitory concentration against Escherichia coli ATCC 25922. Type of assay: functional. The method, boiled down: as §1
In assay [27] the test system is Escherichia coli. In words: The compound was evaluated for the inhibition of [14C]- Pen G binding to Escherichia coli UB1005 penicillin-binding protein 3 60 kDa. Put shortly:
as §3

Assay [28] relates to Streptococcus pneumoniae. As to the kind of experiment: The compound was tested in vitro for minimum inhibitory concentration against Streptococcus pneumoniae 6301. It counts as functional. Put shortly:
as §5

In assay [29] the test system is Escherichia coli. In words: Minimum inhibitory concentration for inhibition of [14C]- Pen G binding to Escherichia coli UB1005. It counts as functional. Put shortly:
as §3

In assay [30] the test system is Staphylococcus aureus. The assay is described as §6. It counts as functional, staphylococcus aureus smith. The method, boiled down: as §1
In assay [31] the test system is Escherichia coli. As to the kind of experiment: The compound was evaluated for the inhibition of [14C]- Pen G binding to Escherichia coli UB1005 PBP1b 90 kDa. It counts as functional. Put shortly:
(§7)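 Penicillin-binding protein assay using solubilized membranes from sonicated E. coli UB1005. Binding was read as inhibition of [14C]penicillin G binding to the PBPs.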

In assay [32] the test system is Escherichia coli. As to the kind of experiment: The compound was evaluated for the inhibition of [14C]- Pen G binding to Escherichia coli UB1005 PBP3 60 kDa. Type of assay: functional. Put shortly: as §7
Assay [33] deals with Escherichia coli. As to the kind of experiment: The compound was evaluated for the inhibition of [14C]- Pen G binding to Escherichia coli UB1005 PBP1a 90 kDa. It counts as functional. Put shortly:
as §7

For assay [34], the system named is Escherichia coli. In words: Minimum inhibitory concentration for inhibition of [14C]- Pen G binding to Escherichia coli UB1005. Type of assay: functional. The method, boiled down: as §7
The test system of assay [35] is Escherichia coli. In words: The compound was evaluated for the inhibition of [14C]- Pen G binding to Escherichia coli UB1005 PBP2 66 kDa. Type of assay: functional. The method, boiled down:
as §7

As for `CO/N=C(\C(=O)N[C@@H]1C(=O)N2C(C(=O)O)=C(COC(=O)N3CCN(c4cc5c(cc4F)c(=O)c(C(=O)O)cn5C4CC4)CC3)CS[C@H]12)c1csc(N)n1`, the minimal inhibitory concentration (MIC) (usually the least concentration at which growth counts as inhibited) came out at 0.125 µg/mL (≈ 0.162 µM) in assay [1]; 1 µg/mL (≈ 1.3 µM) in [2]; 0.063 µg/mL (≈ 0.0817 µM) in assay [3]; 0.5 µg/mL (≈ 0.649 µM) in assay [5]; 0.5 µg/mL (≈ 0.649 µM) in assay [6]; 0.063 µg/mL (≈ 0.0817 µM) in [7]. In addition, the MIC in [9] is 1 µg/mL (≈ 1.3 µM); in [12], 0.25 µg/mL (≈ 0.324 µM); in [13], 0.125 µg/mL (≈ 0.162 µM); in assay [14], 0.25 µg/mL (≈ 0.324 µM); in assay [16] it was < 0.016 µg/mL; in assay [17], 0.031 µg/mL (≈ 0.0402 µM). Also, the minimum inhibitory concentration (MIC) in assay [18] was 0.031 µg/mL (≈ 0.0402 µM); in assay [21], 2 µg/mL (≈ 2.59 µM); in assay [22] it was 2 µg/mL (≈ 2.59 µM); in [23], 0.03 µg/mL (≈ 0.0389 µM); in [24] it was < 0.016 µg/mL; in assay [25], 0.063 µg/mL (≈ 0.0817 µM). In addition, the figures for the MIC in [26], in assay [28] and in assay [29] were 0.031 µg/mL (≈ 0.0402 µM), < 0.016 µg/mL and 0.5 µg/mL (≈ 0.649 µM), respectively. The Inhibitory concentration in assay [4] is 100 µg/mL; in assay [10] it was > 100 µg/mL; in assay [19], 30 µg/mL; in assay [27], 0.5 µg/mL. For the same compound, half-maximal inhibition in assay [8] (IC50) was put at 0.9 µg/mL (≈ 1.17 µM). Besides, the ED50 (in general, the dose at which the effect has come halfway, by size or by number of responders) in [11] stood at 33 mg/kg; in assay [15] it was 28 mg/kg; in [20], 10 mg/kg.
`CC(=O)OCC1=C(C(=O)O)N2C(=O)[C@@H](NC(=O)COc3ccccc3)[C@H]2SC1`: the minimum inhibitory concentration (MIC) is > 128 µg/mL in assay [1]; > 128 µg/mL in assay [2]; > 128 µg/mL in [3]; 0.063 µg/mL (≈ 0.155 µM) in assay [5]; 128 µg/mL (≈ 315 µM) in assay [7]; > 128 µg/mL in [9]. Further, the minimal inhibitory concentration (MIC) was > 128 µg/mL in [12]; 128 µg/mL (≈ 315 µM) in assay [13]; 32 µg/mL (≈ 78.7 µM) in assay [14]; 0.125 µg/mL (≈ 0.308 µM) in [16]; 0.125 µg/mL (≈ 0.308 µM) in [17]; 64 µg/mL (≈ 157 µM) in assay [18]. Further, the minimum inhibitory concentration (MIC) was 128 µg/mL (≈ 315 µM) in [30]; 128 µg/mL (≈ 315 µM) in assay [21]; > 128 µg/mL in assay [24]; 32 µg/mL (≈ 78.7 µM) in assay [25]; 128 µg/mL (≈ 315 µM) in [26]; 0.125 µg/mL (≈ 0.308 µM) in assay [28]. Also, the MIC in assay [29] is > 128 µg/mL. The Inhibitory concentration in [4] was 0.5 µg/mL; in [10], > 100 µg/mL; in assay [19] it was 100 µg/mL; in assay [27], 10 µg/mL.
For `CCN1CCN(C(=O)N[C@@H](C(=O)N[C@@H]2C(=O)N3C(C(=O)O)=C(CSc4nnnn4C)CS[C@H]23)c2ccc(O)cc2)C(=O)C1=O` [CEFOPERAZONE], the Inhibitory concentration in assay [31] was 10 µg/mL; in assay [32], < 0.1 µg/mL; in [33], 10 µg/mL; in [35] it was 2 µg/mL. In assay [34], this compound had an MIC of 1 µg/mL (≈ 1.55 µM).
